In ChEMBL document CHEMBL1154794, “Asterolaurins A-F, xenicane diterpenoids from the Taiwanese soft coral Asterospicularia laurae” (J Nat Prod, 2009):

Columns and labels:
[1] = Antiinflammatory activity in human neutrophils assessed as inhibition of fMLP/cytochalasin B-induced elastase release at 10 ug/ml after 5 mins; assay type: functional; settings: Neutrophil
Procedure, shortened: (§1)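 Neutrophils (6 × 10^5/mL) given MeO-Suc-Ala-Ala-Pro-Val-p-nitroanilide (100 µM) as substrate, equilibrated 2 min at 37 °C, then exposed to compound for 5 min. Stimulated with FMLP (100 nM)/CB (0.5 µg/mL). Absorbance at 405 nm followed continuously. Initial rate of elastase release expressed as percentage of the FMLP/CB-activated DMSO control. Genistein served as positive control.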

HepG2 = assay: Cytotoxicity against human HepG2 cells by MTT assay; assay type: functional, cell-based
Procedure, shortened: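 Human liver carcinoma HepG2 cells, viability read by MTT assay. Camptothecin served as positive control.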

[2] = Antiinflammatory activity in human neutrophils assessed as inhibition of fMLP/cytochalasin B-induced superoxide anion generation at 10 ug/ml after 5 mins by spectrophotometry; assay type: functional; settings: Neutrophil
Procedure, shortened: (§2)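 Neutrophils isolated by dextran sedimentation and Ficoll centrifugation. Cells supplemented with ferricytochrome c (0.5 mg/mL) and Ca2+ (1 mM), equilibrated 2 min at 37 °C, then given compound for 5 min. CB (1 µg/mL) added 3 min before FMLP (100 nM) activation for 10 min. Superoxide dismutase-inhibitable ferricytochrome c reduction followed continuously at 550 nm with stirring.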

[3] = Antiinflammatory activity in human neutrophils assessed as inhibition of fMLP/cytochalasin B-induced elastase release after 5 mins; assay type: functional, cell-based; settings: Neutrophil; procedure, shortened: as §1
[4] = Antiinflammatory activity in human neutrophils assessed as inhibition of fMLP/cytochalasin B-induced superoxide anion generation after 5 mins by spectrophotometry; assay type: functional, cell-based; settings: Neutrophil; procedure, shortened: as §2

Row | IC50 [3] [µM] | IC50 [4] [µM] | Compound | inhibition at 10 µg/mL [1] [%] | IC50 (HepG2) [µM] | inhibition at 10 µg/mL [2] [%]
1 | 18.7 | 23.6 | C=C1C[C@@H](OC(C)=O)/C=C(\C)CC[C@@H]2/C(=C\C=C\C(C)(C)O)CO[C@H](O)[C@@H]12 [ASTEROLAURIN D] | 68 | > 40 | 56
2 | – | – | C=C1C[C@@H](O)[C@@H](O)/C(C)=C\C[C@@H]2C([C@@H](OC(C)=O)[C@H](C=C(C)C)OC(C)=O)=CO[C@H](OC(C)=O)[C@@H]12 [ASTEROLAURIN B] | 30 | > 40 | 31
3 | 40 | – | C=C1C[C@@H](O)[C@@H]2O[C@@]2(C)CC[C@@H]2C([C@@H](OC(C)=O)[C@H](C=C(C)C)OC(C)=O)=CO[C@H](OC(C)=O)[C@@H]12 [ASTEROLAURIN A] | – | 8.9 | –
4 | – | – | C=C1C[C@@H](OC(C)=O)/C=C(\C)CC[C@@H]2/C(=C\[C@H](O)C=C(C)C)C(=O)OC[C@@H]12 | 13 | > 40 | 9
5 | – | – | O=c1c(-c2ccc(O)cc2)coc2cc(O)cc(O)c12 [GENISTEIN] | 52 | – | 65
6 | – | – | C=C1C[C@@H](OC(C)=O)/C=C(\COC(C)=O)CC[C@@H]2/C(=C\[C@H](O)C=C(C)C)C(=O)OC[C@@H]12 [ASTEROLAURIN E] | 36 | > 40 | 24
7 | – | – | C=C1C[C@@H](O)[C@@H](O)C(=C)CC[C@@H]2C([C@@H](OC(C)=O)[C@H](C=C(C)C)OC(C)=O)=CO[C@H](OC(C)=O)[C@@H]12 [ASTEROLAURIN C] | 39 | > 40 | 22
